Activity calls are given as the source filed them. The rule behind the calls is not given here.
System: Trichomonas vaginalis
Test: Inhibition of Trichomonas vaginalis uridine nucleoside ribohydrolase using 5-fluorouridine as substrate at 0.04 to 200 uM after 40 mins by NMR spectrometric analysis
Summary of the method: (§1)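 UNH at 80 nM in 50 mM potassium phosphate, 0.3 M KCl, pH 6.5, with 10% 2H2O. Test compounds added from DMSO solutions and mixed thoroughly. Reaction read at the 40 min time point. Screening was done at 50 μM in mixtures of three. IC50 determinations used final assay concentrations from 200 μM to 0.04 μM.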

| SMILES | Active/inactive screening call | inhibition |
| --- | --- | --- |
| CC1=C(/C=C/C(C)=C/C=C/C(C)=C/C(=O)O)C(C)(C)CCC1 | Active | – |
| O=C1C(CC[S+]([O-])c2ccccc2)C(=O)N(c2ccccc2)N1c1ccccc1 (stereo unspecified) | Active | – |
| COc1ccnc(C[S+]([O-])c2nc3cc(OC(F)F)ccc3[nH]2)c1OC (stereo unspecified) [PANTOPRAZOLE SODIUM] | Active | – |
| N[C@@H](C(=O)N[C@@H]1C(=O)N2C(C(=O)O)=C(CSc3c[nH]nn3)CS[C@H]12)c1ccc(O)cc1 | Active | – |
| COC(=O)C1=C(C)NC(C)=C(C(=O)OCC(C)C)C1c1ccccc1[N+](=O)[O-] (stereo unspecified) | Active | – |
| N[C@@H](C(=O)N[C@@H]1C(=O)N2C(C(=O)O)=C(Cl)CS[C@H]12)c1ccccc1 | Active | – |
| CN(C)CCCN1c2ccccc2CCc2ccc(Cl)cc21 | Active | – |
| COc1ccc2[nH]c([S+]([O-])Cc3ncc(C)c(OC)c3C)nc2c1 (stereo unspecified) [OMEPRAZOLE] | Active | – |
| CN(C)[C@@H]1C(O)=C(C(N)=O)C(=O)[C@@]2(O)C(O)=C3C(=O)c4c(O)cccc4[C@@](C)(O)[C@H]3[C@H](O)[C@@H]12 | Active | – |
| CN[C@@H]1C[C@@H](c2ccc(Cl)c(Cl)c2)c2ccccc21 (relative stereo) | – | Active |
| COC(=O)C1=C(C)NC(C)=C(C(=O)OCCN(C)Cc2ccccc2)C1c1cccc([N+](=O)[O-])c1 (stereo unspecified) | Active | – |
| O=C(O[C@@H]1Cc2c(O)cc(O)cc2O[C@@H]1c1cc(O)c(O)c(O)c1)c1cc(O)c(O)c(O)c1 | – | Active |
| CC(=O)Oc1ccccc1C(=O)Nc1ncc([N+](=O)[O-])s1 | – | Active |
| CCC1=C[C@@H]2CN(C1)Cc1c([nH]c3ccccc13)[C@@](C(=O)OC)(c1cc3c(cc1OC)N(C)[C@H]1[C@@](O)(C(=O)OC)[C@H](OC(C)=O)[C@]4(CC)C=CCN5CC[C@]31[C@@H]54)C2 | Active | – |
| Oc1ccc2c3c1O[C@H]1c4[nH]c5ccccc5c4C[C@@]4(O)[C@@H](C2)N(CC2CC2)CC[C@]314 | – | Active |
| Sc1ncnc2nc[nH]c12 | Active | – |
| CC1=C(/C=C/C(C)=C/C=C/C(C)=C\C(=O)O)C(C)(C)CCC1 | Active | – |
| COC(=O)C1=C(C)NC(C)=C(C(=O)OC)C1c1ccccc1[N+](=O)[O-] | – | Active |
| CNC1=Nc2ccc(Cl)cc2C(c2ccccc2)=[N+]([O-])C1 | – | Active |
| Oc1cc2c(cc1O)[C@H]1c3ccccc3CN[C@@H]1CC2 (relative stereo) | Active | – |
| CCOC(=O)C1=C(C)NC(C)=C(C(=O)OC)C1c1cccc([N+](=O)[O-])c1 (stereo unspecified) | Active | – |
| CCOC(=O)C1=C(COCCN)NC(C)=C(C(=O)OC)C1c1ccccc1Cl (stereo unspecified) | – | Active |
| COCCCOc1ccnc(C[S+]([O-])c2nc3ccccc3[nH]2)c1C (stereo unspecified) [RABEPRAZOLE] | Active | – |

Molecular target: not listed separately
Test: Inhibition of Trichomonas vaginalis uridine nucleoside ribohydrolase using 5-fluorouridine as substrate after 40 mins by NMR spectrometric analysis
Summary of the method: as §1

| SMILES | IC50 [µM] |
| --- | --- |
| COc1ccnc(C[S+]([O-])c2nc3cc(OC(F)F)ccc3[nH]2)c1OC (stereo unspecified) [PANTOPRAZOLE SODIUM] | 14.5 |
| COc1ccc2[nH]c([S+]([O-])Cc3ncc(C)c(OC)c3C)nc2c1 (stereo unspecified) [OMEPRAZOLE] | 2.3 |
| COCCCOc1ccnc(C[S+]([O-])c2nc3ccccc3[nH]2)c1C (stereo unspecified) [RABEPRAZOLE] | 0.3 |

From ChEMBL document CHEMBL3112434, “Identification of proton-pump inhibitor drugs that inhibit Trichomonas vaginalis uridine nucleoside ribohydrolase” (Bioorg Med Chem Lett, 2014)
